In series [1] the target is T1, Myelin-associated glycoprotein (Mus musculus) (UniProt P20917).
T1 sequence (whole entry): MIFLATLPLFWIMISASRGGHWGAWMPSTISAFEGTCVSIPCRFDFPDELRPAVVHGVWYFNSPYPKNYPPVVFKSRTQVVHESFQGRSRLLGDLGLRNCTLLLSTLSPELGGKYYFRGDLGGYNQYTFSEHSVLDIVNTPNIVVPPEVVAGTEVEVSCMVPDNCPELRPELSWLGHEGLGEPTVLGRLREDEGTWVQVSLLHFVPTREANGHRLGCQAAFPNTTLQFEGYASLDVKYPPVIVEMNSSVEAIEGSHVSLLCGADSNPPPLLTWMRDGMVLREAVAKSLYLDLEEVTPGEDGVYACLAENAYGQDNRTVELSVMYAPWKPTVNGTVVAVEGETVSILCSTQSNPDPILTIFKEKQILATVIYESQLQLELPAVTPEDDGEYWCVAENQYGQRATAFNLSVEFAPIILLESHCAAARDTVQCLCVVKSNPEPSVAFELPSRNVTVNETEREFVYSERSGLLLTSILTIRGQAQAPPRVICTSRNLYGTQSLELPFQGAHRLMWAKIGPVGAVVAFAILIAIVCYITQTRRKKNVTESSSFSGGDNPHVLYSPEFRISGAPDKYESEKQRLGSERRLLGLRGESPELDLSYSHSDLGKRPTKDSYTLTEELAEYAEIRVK
Description: Inhibition of mouse MAGd1-3Fc expressed in CHO-Lec 3.2.8.1 cells by hepten inhibition assay relative to sodium-(2R,4S,5R,6R)-5-acetamido-2-(benzyloxy)-6-((1S,2R)-3-(4-chlorobenzamido)-1,2-dihydroxypropyl)-4-hydroxytetrahydro-2H-pyran-2-carboxylate. Type of series: cell-based. An outline of the steps: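 Fetuin-coated microtiter plates. Murine MAGd1-3-Fc (from CHO-Lec 3.2.8.1, dialyzed into 10 mM phosphate pH 7.4) bound in the presence of 7-8 inhibitor concentrations, in triplicate. Bound protein detected with alkaline phosphatase-labeled anti-Fc, read as initial rate of fluorescein release from fluorescein diphosphate. IC50 from binding curves converted to rIC50. At least three independent titrations.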

In series [2] the target is T2, Myelin-associated glycoprotein (Mus musculus, UniProt P20917).
T2 sequence (P20917 whole entry): T1 sequence (whole entry)
Description: Binding affinity to mouse MAGd1-3Fc expressed in CHO-Lec 3.2.8.1 cells by SPR analysis. An outline of the steps:
(§1)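 Murine MAGd1-3-Fc (purified from CHO-Lec 3.2.8.1 supernatant) captured at 30-40 μg/mL to about 2000 RU on protein A, which was amine-coupled to a CM5 chip. Runs at 25 °C, 20 μL/min, with 1 min injection and 1 min dissociation. Ten-fold dilution series in duplicate, double blank referenced. Negative sensorgrams mirrored; equilibrium KD.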

A short description of series [3]: Octanol-water distribution coefficient, log D at pH 7.4 by shake-flask technique. It is filed as physicochemical.
Series [4] addresses T2, Myelin-associated glycoprotein. The series is described as follows: Binding affinity to mouse MAGd1-3Fc expressed in CHO-Lec 3.2.8.1 cells under HBS-EP condition by CM5 chip SPR analysis. A digest of the protocol:
as §1

For series [5] the target is unchanged. Description: Binding affinity to mouse MAGd1-3Fc expressed in CHO-Lec 3.2.8.1 cells under HEPES condition by CM5 chip SPR analysis. A digest of the protocol: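 Murine MAGd1-3-Fc captured on protein A on a CM5 chip. Running buffer carried 50 mM instead of 10 mM HEPES to raise buffer capacity. SPR at 25 °C, 20 μL/min, 1 min injection and 1 min dissociation, double blank referenced. KD taken at equilibrium from mirrored sensorgrams.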

Series [6] has the same target. The series is described as follows: Binding affinity to mouse MAGd1-3Fc expressed in CHO-Lec 3.2.8.1 cells under NaCl condition by CM5 chip SPR analysis. An outline of the steps: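 SPR on a CM5 chip with protein A-captured murine MAGd1-3-Fc. Salt was raised to 150-500 mM NaCl to exclude ionic repulsion. Runs at 25 °C, 20 μL/min, 1 min contact and 1 min dissociation, double blank referenced. Equilibrium KD from mirrored sensorgrams.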

The target is the same in series [7]. The series is described as follows: Binding affinity to mouse MAGd1-3Fc expressed in CHO-Lec 3.2.8.1 cells under carboxymethyl-dextran sodium salt condition by CM5 chip SPR analysis. An outline of the steps:
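Dextran (1 mg/mL) added to the running buffer to test nonspecific binding to the matrix. Murine MAGd1-3-Fc captured via protein A on a CM5 chip. Runs at 25 °C, 20 μL/min, 1 min injection and 1 min dissociation. Equilibrium KD from mirrored sensorgrams.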

Series [8] shares this target. The series is described as follows: Binding affinity to mouse MAGd1-3Fc expressed in CHO-Lec 3.2.8.1 cells under HBS-EP condition by CM4 chip SPR analysis. An outline of the steps: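 Protein A was amine-coupled to a CM4 chip (lower carboxylate density) and murine MAGd1-3-Fc captured on it. Run in HBS-EP at 25 °C, 20 μL/min, with 1 min association and 1 min dissociation. Ten-fold dilution series in duplicate, double blank referenced. Negative sensorgrams mirrored to give equilibrium KD.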

A short description of series [9]: Stability in artificial cerebrospinal fluid at 37 degC […]. Type of series: physicochemical. The following applies: read-out: Stability.
Series [10] can be described thus: Stability in buffer solution at 37 degC after 19 hrs. It is filed as physicochemical. The following applies: read-out: Stability.
For series [11], the target named is T1, Myelin-associated glycoprotein (Mus musculus). Description: Relative binding affinity to mouse MAGd1-3Fc expressed in CHO-Lec 3.2.8.1 cells by NMR analysis relative to compound 4.
The target in series [12] is T2, Myelin-associated glycoprotein. Description: Binding affinity to mouse MAGd1-3Fc expressed in CHO-Lec 3.2.8.1 cells by biocore. Type of series: cell-based. An outline of the steps: as §1

Turning to `O=C(NC[C@@H](O)[C@H](O)[C@@H]1O[C@@](OCc2cccc(F)c2F)(C(=O)O)C[C@H](O)[C@H]1NS(=O)(=O)c1ccccc1[N+](=O)[O-])c1ccc(Cl)cc1`, the Ratio in series [1] turned out to be 0.05. The Kd in series [2] came out at 1.4 µM. In series [3], the log distribution coefficient (logD) is 0.87.

As to `CC(=O)N[C@H]1[C@H]([C@@H](O)[C@H](O)CNC(=O)c2ccccc2)O[C@@](OCc2ccccc2)(C(=O)O)C[C@@H]1O`, in [1], the Ratio was 1.5. Moreover, the equilibrium dissociation constant (Kd) in [2] amounted to 26 µM; in series [4], 21.8 µM; in series [5], 17.6 µM; in series [6], 14.9 µM; in [7], 17.8 µM; in series [8], 20 µM.

Regarding `CS(=O)(=O)N[C@H]1[C@H]([C@@H](O)[C@H](O)CNC(=O)c2ccc(Cl)cc2)O[C@@](OCc2cccc(F)c2F)(C(=O)O)C[C@@H]1O`, the Ratio in [1] amounted to 0.6. Moreover, in series [2], the Kd was 17 µM. In series [3], the logD is -0.17.

Regarding `CC(=O)N[C@H]1[C@H]([C@@H](O)[C@H](O)CNC(=O)c2ccc(Cl)cc2)O[C@@](OCc2cccc(Cl)c2Cl)(C(=O)O)C[C@@H]1O`, the Ratio in [1] came to 0.5. Besides, binding in series [2] was characterised by a dissociation constant (Kd) of 4.3 µM. In [3], this compound returned a logD of 0.53.

With `CC(=O)N[C@H]1[C@H]([C@@H](O)[C@H](O)CNC(=O)c2ccc(Cl)cc2)O[C@@](OCc2ccc3ccccc3c2)(C(=O)O)C[C@@H]1O`, the Ratio in [1] is 0.74. The Kd in [2] worked out at 11.6 µM. The compound also registered a logD in [3] of 0.58.

With `CC(=O)N[C@H]1[C@H]([C@@H](O)[C@H](O)CNC(=O)c2ccc(Cl)cc2)O[C@@](OCc2c(F)c(F)c(F)c(F)c2F)(C(=O)O)C[C@@H]1O`, the Ratio in series [1] was 0.26. The Kd in [2] was 6.1 µM. In [3], the logD was -0.11.

Regarding `CC(=O)N[C@H]1[C@H]([C@@H](O)[C@H](O)CNC(=O)c2ccc(Cl)cc2)O[C@@](OCc2cccc(F)c2F)(C(=O)O)C[C@@H]1O`, the Ratio was determined as 0.3 in series [1] and 34.4 in series [11]. In series [2], the Kd worked out at 2.4 µM. Further, in [3], the logD is -0.27. Besides, the remaining in series [9] was 95%. Moreover, the remaining at 19 h in series [10] worked out at 95%.

In the case of `O=C(NC[C@@H](O)[C@H](O)[C@@H]1O[C@@](OCc2cccc(F)c2F)(C(=O)O)C[C@H](O)[C@H]1NC(=O)C1CCC1)c1ccc(Cl)cc1`, the Ratio in series [1] worked out at 0.14. Moreover, in series [2], binding was characterised by a dissociation constant (Kd) of 5.8 µM. In addition, in series [3], the logD was found to be 0.75.

In the case of `O=C(CF)N[C@H]1[C@H]([C@@H](O)[C@H](O)CNC(=O)c2ccc(Cl)cc2)O[C@@](OCc2cccc(F)c2F)(C(=O)O)C[C@@H]1O`, the Ratio in [1] was found to be 0.02. In addition, the Kd in series [2] is 0.5 µM. Besides, the logD in series [3] is -0.26. Further, in series [9], the remaining is 95%. In series [10], the remaining at 19 h amounted to 95%.

On to `CO[C@]1(C(=O)O)C[C@H](O)[C@@H](NC(C)=O)[C@H]([C@@H](O)[C@H](O)CNC(=O)c2ccccc2)O1`, for which the Ratio in series [1] stood at 18. The Kd in series [2] and in [12] was 137 µM in each case.

Take `CC(=O)N[C@H]1[C@H]([C@@H](O)[C@H](O)CNC(=O)c2ccc(Cl)cc2)O[C@@](OCc2ccc(F)cc2)(C(=O)O)C[C@@H]1O`: the Ratio in series [1] turned out to be 1.2. The affinity in series [2], expressed as Kd, was 13 µM. In [3], this compound returned a logD of -0.11.

Take `CC(=O)N[C@H]1[C@H]([C@@H](O)[C@H](O)CNC(=O)c2ccc(Cl)cc2)O[C@@](OCc2ccc(Cl)cc2)(C(=O)O)C[C@@H]1O`: in series [1], the Ratio worked out at 1.3. This compound also came in with a Kd in series [2] of 15 µM. This compound displayed a logD in series [3] of 0.36.

Regarding `CC(=O)N[C@H]1[C@H]([C@@H](O)[C@H](O)CNC(=O)c2ccc(Cl)cc2)O[C@@](OCc2ccccc2)(C(=O)O)C[C@@H]1O`, the Ratio in [1] is 1. The compound also yielded a Kd in series [2] of 17 µM.

On to `O=C(CCl)N[C@H]1[C@H]([C@@H](O)[C@H](O)CNC(=O)c2ccc(Cl)cc2)O[C@@](OCc2cccc(F)c2F)(C(=O)O)C[C@@H]1O`, for which the Ratio in series [1] was 0.07. In series [2], this compound gave a Kd of 2.1 µM. The compound further registered a logD in series [3] of 0.35.

Regarding `O=C(O)N[C@H]1[C@H]([C@H](O)[C@H](O)CNC(=O)c2ccc(Cl)cc2)O[C@@](O[C@H]2[C@@H](O)[C@@H](CO)O[C@@H](O[C@@H]3CCO[C@H](COCc4ccc(-c5ccccc5)cc4)[C@@H]3O)[C@@H]2O)(C(=O)O)C[C@@H]1O`, the Ratio in series [1] came out at 0.52. Further, binding in [2] was put at a Kd of 2.83 µM.

In the case of `O=C(NC[C@@H](O)[C@H](O)[C@@H]1O[C@@](OCc2cccc(F)c2F)(C(=O)O)C[C@H](O)[C@H]1NC(=O)C1CC1)c1ccc(Cl)cc1`, the Ratio in series [1] turned out to be 0.1. The Kd in series [2] came out at 4.1 µM. In [3], this compound displayed a logD of 0.31.

For the compound `CC(=O)N[C@H]1[C@H]([C@@H](O)[C@H](O)CNC(=O)c2cccc(Cl)c2)O[C@@](OCc2ccccc2)(C(=O)O)C[C@@H]1O`, the Ratio in series [1] came out at 2.65. This compound displayed a Kd in series [2] of 33.9 µM.

With `COCC(=O)N[C@H]1[C@H]([C@@H](O)[C@H](O)CNC(=O)c2ccc(Cl)cc2)O[C@@](OCc2cccc(F)c2F)(C(=O)O)C[C@@H]1O`, the Ratio in series [1] is 0.14. This compound also yielded a Kd in series [2] of 2.3 µM. Further, the logD in [3] stood at 0.06.

Consider `CC(=O)N[C@H]1[C@H]([C@@H](O)[C@H](O)CNC(=O)c2ccccc2)O[C@@](OCc2c[nH]nn2)(C(=O)O)C[C@@H]1O`, for which the Ratio in [1] worked out at 0.74. The compound further showed a Kd in [2] of 11.7 µM.

In the case of `CC(=O)N[C@H]1[C@H]([C@@H](O)[C@H](O)CNC(=O)c2ccc(Cl)c(Cl)c2)O[C@@](OCc2ccccc2)(C(=O)O)C[C@@H]1O`, the Ratio in [1] worked out at 1.61. In series [2], the Kd stood at 19.2 µM.

Values taken from ChEMBL document CHEMBL1156883, “Low molecular weight antagonists of the myelin-associated glycoprotein: synthesis, docking, and biological evaluation” (J Med Chem, 2010).
